Most compounds without a hit are left out; they make up all but 6.4% or so of the library.
PLK1 kinase inh: PLK1 (human) kinase inhibition; P53350; recombinant PLK1 kinase, TR-FRET peptide phosphorylation; inhibition, % at 10 µM; hit rate 0.53% among 97,000;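 active = inhibition of 50% or more in the single-concentration screen; inactive = inhibition below 50%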
Target sequence (P53350 whole entry, looked up): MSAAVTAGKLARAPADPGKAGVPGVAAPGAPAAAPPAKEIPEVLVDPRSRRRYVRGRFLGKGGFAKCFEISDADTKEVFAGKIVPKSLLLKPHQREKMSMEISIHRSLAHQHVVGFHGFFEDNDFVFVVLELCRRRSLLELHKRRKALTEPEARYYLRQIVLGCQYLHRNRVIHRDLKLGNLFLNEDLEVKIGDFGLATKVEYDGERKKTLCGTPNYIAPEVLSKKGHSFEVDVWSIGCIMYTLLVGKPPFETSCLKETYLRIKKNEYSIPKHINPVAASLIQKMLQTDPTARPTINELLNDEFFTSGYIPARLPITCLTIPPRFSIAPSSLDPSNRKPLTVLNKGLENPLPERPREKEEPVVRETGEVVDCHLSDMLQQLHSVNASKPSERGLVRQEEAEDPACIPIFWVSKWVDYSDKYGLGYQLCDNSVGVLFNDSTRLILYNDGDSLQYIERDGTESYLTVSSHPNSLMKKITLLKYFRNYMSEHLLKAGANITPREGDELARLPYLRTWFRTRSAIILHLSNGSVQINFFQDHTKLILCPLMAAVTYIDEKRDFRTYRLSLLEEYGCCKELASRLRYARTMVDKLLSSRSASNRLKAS
HIV Rev-RRE inh: disrupts HIV-1 Rev binding to RRE RNA | P05866 | Rev peptide-RRE RNA binding, FRET | inhibition, % at 8 µM | hit rate 0.79% among 97,000;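 active = inhibition above the screen-wide mean plus 3 SD, cut at about 35% in these data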
Target sequence (P05866 whole entry, looked up): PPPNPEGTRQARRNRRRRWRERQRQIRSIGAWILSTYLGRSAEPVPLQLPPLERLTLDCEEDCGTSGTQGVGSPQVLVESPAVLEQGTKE
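Probe or stimulus: fluorescein-Rev peptide as binding partner; assay system: Cy5-tagged RRE RNA duplex with fluorescein-tagged Rev peptide; timing: 5 min compound–RNA preincubation, then 15 min with peptide, 25 °C; medium: HEPES pH 7.5 buffer with KCl, MgCl2, NaCl and EDTA; signal: fluorescein-to-Cy5 FRET, 480 nm excitation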
PostGolgi yeast: growth inhibition of a yeast mutant, post-Golgi transport screen; hit rate 0.9% among 98,000; post-Golgi transport phenotypic cell assay; AID 739; inhibition, % at 10 µM;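 also: yeast cells grown in 1536-well plates; yeast grown about 18 h at 30C before absorbance read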
PostGolgi ctrl: growth of the yeast control strain, post-Golgi counter-screen | efflux-deficient yeast background strain, growth absorbance A615, 16 h | inhibition, % at 10 µM | hit rate 5% among 98,000
EphB4 ephrin blk: antagonists of human EphB4-ephrin-B2 interaction; hit rate 0.15% among 97,000; EphB4 LBD / TNYL-RAW-Alexa532 peptide, fluorescence polarization; inhibition, % at 7 µM; AID 720;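 active = inhibition above the screen-wide mean inhibition plus 3 SD, cut at about 15% in these data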
PLK1 PBD inh: Plk1 (human) PBD binding inhibition | P53350 | Plk1 PBD phosphopeptide binding, fluorescence polarization | inhibition, %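 (tested at about 20 µM)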 | hit rate 0.13% among 97,000; in the data active = inhibition above about 34%, passing the limit was not always enough
Numbers stand for hits; [ ] = dose if it differs, or a comment. Rule as the data show it, unless noted: active = inhibition above about 30%; inactive = the rest.

`O=C(Nc1ccc(Cn2cccn2)cc1)c1ccc(COc2ccccc2Br)cc1` gave PLK1 kinase inh inactive, HIV Rev-RRE inh inactive, PostGolgi yeast inactive, PostGolgi ctrl 32, EphB4 ephrin blk inactive and PLK1 PBD inh inactive.
N#Cc1c(C(F)(F)F)cc(-c2ccccc2Cl)[nH]c1=O was read as PLK1 kinase inh inactive, HIV Rev-RRE inh inactive, PostGolgi yeast inactive, PostGolgi ctrl inactive, EphB4 ephrin blk inactive and PLK1 PBD inh inactive.
Cc1onc(-c2ccccc2)c1C(=O)Nc1nc(-c2ccccc2)cs1 was read as PLK1 kinase inh inactive, HIV Rev-RRE inh inactive, PostGolgi yeast inactive, PostGolgi ctrl 34, EphB4 ephrin blk inactive and PLK1 PBD inh inactive.
For CSc1nc2ccc(S(=O)(=O)NC3CCCCC3)cc2s1 the results were PLK1 kinase inh inactive, HIV Rev-RRE inh inactive, PostGolgi yeast inactive, PostGolgi ctrl 71, EphB4 ephrin blk inactive and PLK1 PBD inh inactive.
For O=c1c2ccccc2nnn1CSc1nc2cc(Cl)ccc2c(=O)n1Cc1ccco1 the results were PLK1 kinase inh inactive, HIV Rev-RRE inh inactive, EphB4 ephrin blk inactive and PLK1 PBD inh inactive.
Screening Cc1c(-c2nc(N)nc(Nc3ccc(F)cc3)n2)oc2ccccc12 returned PLK1 kinase inh inactive, HIV Rev-RRE inh inactive, PostGolgi yeast inactive, PostGolgi ctrl 39.9, EphB4 ephrin blk inactive and PLK1 PBD inh inactive.
Screening CCOC(=O)c1sc2nc(CC(=O)OC)nc(NCc3ccco3)c2c1C returned PLK1 kinase inh inactive, HIV Rev-RRE inh 39, PostGolgi yeast inactive, PostGolgi ctrl inactive, EphB4 ephrin blk inactive and PLK1 PBD inh inactive.
`Cc1ccc(-c2nc(C3CCCN(S(=O)(=O)c4ccc(C)cc4)C3)no2)cc1` (centres undefined) gave PLK1 kinase inh 67, HIV Rev-RRE inh inactive, PostGolgi yeast inactive, PostGolgi ctrl inactive, EphB4 ephrin blk inactive and PLK1 PBD inh inactive.
Screening O=C(Nc1ccccc1C(=O)OCc1nnc(-c2ccccc2)o1)c1ccco1 returned PLK1 kinase inh inactive, HIV Rev-RRE inh inactive, PostGolgi yeast inactive, PostGolgi ctrl 48, EphB4 ephrin blk inactive and PLK1 PBD inh inactive.
For CCCCNC(=O)c1ccc(S(=O)(=O)c2ccc(Cl)cc2)c(NC(C)=O)c1 the results were PLK1 kinase inh inactive, HIV Rev-RRE inh inactive, PostGolgi yeast inactive, PostGolgi ctrl inactive, EphB4 ephrin blk inactive and PLK1 PBD inh inactive.
COCc1nnc(NC(=O)c2sc3ccccc3c2Cl)s1 was read as PLK1 kinase inh inactive, HIV Rev-RRE inh inactive, PostGolgi yeast inactive, PostGolgi ctrl 30, EphB4 ephrin blk inactive and PLK1 PBD inh inactive.
`CCSc1nnc2c(n1)OC(c1ccc(C(=O)O)cc1)N(C(C)=O)c1ccccc1-2` (centres undefined) gave PLK1 kinase inh 65, HIV Rev-RRE inh inactive, PostGolgi yeast inactive, PostGolgi ctrl inactive, EphB4 ephrin blk inactive and PLK1 PBD inh inactive.
Screening Cn1c(=O)c2c(SCc3ccccn3)nc(CC(C)(C)C)nc2n(C)c1=O returned PLK1 kinase inh inactive, HIV Rev-RRE inh inactive, PostGolgi yeast inactive, PostGolgi ctrl 34, EphB4 ephrin blk inactive and PLK1 PBD inh inactive.
Screening O=C(NCc1ccco1)C(Cc1ccccc1)N1C(=O)C2C3C=CC(C3)C2C1=O (centres undefined) returned PLK1 kinase inh inactive, HIV Rev-RRE inh inactive, PostGolgi yeast inactive, PostGolgi ctrl inactive, EphB4 ephrin blk inactive and PLK1 PBD inh inactive.
Screening O=C(CSC1=NCCN1)C1COc2ccccc2O1 (centres undefined) returned PostGolgi yeast inactive and PostGolgi ctrl inactive.
`Cc1c(C(=O)NCc2ccccn2)oc2ccccc12` gave PLK1 kinase inh inactive, HIV Rev-RRE inh inactive, PostGolgi yeast inactive, PostGolgi ctrl inactive, EphB4 ephrin blk inactive and PLK1 PBD inh inactive.
Screening CC1(C(=O)NC2CCCCCCC2)CC1(Cl)Cl (centres undefined) returned PLK1 kinase inh inactive, HIV Rev-RRE inh inactive, PostGolgi yeast inactive, PostGolgi ctrl inactive, EphB4 ephrin blk inactive and PLK1 PBD inh inactive.
For CN(C)c1ccc(C(c2nnnn2CCOC(=O)Nc2ccc(Cl)cc2)N2CCOCC2)cc1 (centres undefined) the results were PLK1 kinase inh inactive, HIV Rev-RRE inh inactive, PostGolgi yeast inactive, PostGolgi ctrl 34, EphB4 ephrin blk inactive and PLK1 PBD inh inactive.
Screening CSC1=NCCN1C(=O)COc1ccccc1 returned PLK1 kinase inh 69, HIV Rev-RRE inh inactive, PostGolgi yeast inactive, PostGolgi ctrl inactive, EphB4 ephrin blk inactive and PLK1 PBD inh inactive.
For Cc1ccnc(N2CCN(c3cc(C)c(C#N)c4nc5ccccc5n34)CC2)c1 the results were PLK1 kinase inh inactive, HIV Rev-RRE inh inactive, EphB4 ephrin blk inactive and PLK1 PBD inh inactive.
For FC(F)(F)c1cc(C(F)(F)F)c2ccc(N3CCN(c4ccc(Cl)cc4)CC3)nc2n1 the results were PLK1 kinase inh inactive, HIV Rev-RRE inh inactive, PostGolgi yeast inactive, PostGolgi ctrl inactive, EphB4 ephrin blk inactive and PLK1 PBD inh inactive.
For Clc1ccc(-n2ncc3c(NCC4CCCO4)ncnc32)cc1 (centres undefined) the results were PostGolgi yeast inactive and PostGolgi ctrl inactive.
`O=C(CCC(=O)c1ccc(F)cc1)OC1CCOC1=O` (centres undefined) gave PLK1 kinase inh inactive, HIV Rev-RRE inh inactive, PostGolgi yeast inactive, PostGolgi ctrl inactive, EphB4 ephrin blk inactive and PLK1 PBD inh inactive.
`CS(=O)(=O)c1ccc2nc(NC(=O)C3COc4ccccc4O3)sc2c1` (centres undefined) gave PLK1 kinase inh inactive, HIV Rev-RRE inh inactive, PostGolgi yeast inactive, PostGolgi ctrl inactive, EphB4 ephrin blk inactive and PLK1 PBD inh inactive.
For O=C(C1CC1)N1CCc2cc(S(=O)(=O)N3CCOCC3)ccc21 the results were PLK1 kinase inh 69, HIV Rev-RRE inh inactive, PostGolgi yeast inactive, PostGolgi ctrl inactive, EphB4 ephrin blk inactive and PLK1 PBD inh inactive.
Screening CCCC(=O)Nn1cnc2c(c1=O)C1(CCCC1)Cc1ccccc1-2 returned PLK1 kinase inh inactive, HIV Rev-RRE inh inactive, PostGolgi yeast inactive, PostGolgi ctrl inactive, EphB4 ephrin blk inactive and PLK1 PBD inh inactive.
For CN1/C(=C/C=C(/C#N)C(N)=O)C(C)(C)c2ccccc21 the results were PLK1 kinase inh inactive, HIV Rev-RRE inh 47.2, PostGolgi yeast inactive, PostGolgi ctrl inactive, EphB4 ephrin blk inactive and PLK1 PBD inh inactive.
NC(=O)c1c(NC(=O)c2cccs2)sc2c1CCCCCC2 was read as PostGolgi yeast inactive and PostGolgi ctrl 68.
`c1ccc(C2=Nc3ccccc3NC(c3ccccc3)C2)cc1` (centres undefined) gave PLK1 kinase inh inactive, HIV Rev-RRE inh inactive, PostGolgi yeast inactive, PostGolgi ctrl 35.5, EphB4 ephrin blk inactive and PLK1 PBD inh inactive.
`Cn1c(Sc2ccc(Br)cc2)c(C=O)c2ccccc21` gave PLK1 kinase inh inactive, HIV Rev-RRE inh inactive, PostGolgi yeast inactive, PostGolgi ctrl 32, EphB4 ephrin blk inactive and PLK1 PBD inh inactive.
Screening O=S1(=O)c2cccc3cccc(c23)N1Cc1nnc(-c2ccccc2Br)o1 returned PLK1 kinase inh inactive, HIV Rev-RRE inh inactive, PostGolgi yeast inactive, PostGolgi ctrl inactive, EphB4 ephrin blk 16 and PLK1 PBD inh inactive.

Compound activity: PubChem BioAssay, several laboratories
